Tn7 DDE FP = inhibitors of Tn7 peptide binding to fibrin DD(E), primary screen, biochemical, fluorescence polarization, human fibrin, Tn7 probe | inhibition, % at 8.3 µM | FP displacement of FITC-Tn7 peptide from fibrin DD(E); 0% = median of compound wells per plate | Fibrinogen beta chain (Homo sapiens), P02675 | AID 720508, 2013 | 370,000 compounds, 0.13% hits;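 active means inhibition above the mean of compounds falling within the control limits plus 3 SD of them, cut at about 14% in these data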;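 further: 0% = plate median of compound wells and 100% = 10 µM Aha-Tn7 peptide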
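Test system: human clot-derived fibrin DD(E) complex / Quantity: 2 µM final DD(E) protein / Incubation: 10 min plus 3 h, room temperature / Measured by: fluorescence polarization / Benchmarks: high control of 10 µM Aha-Tn7 peptide / Replicates: singlicate testing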
PKA-R1A activ = activators of PKA-R1A holoenzyme, primary screen, biochemical, fluorescence polarization, Cy5-IP20, bovine R1A, mouse PKAc; 340,000 compounds, 0.083% hits; cAMP-dependent protein kinase type I-alpha regulatory subunit (Bos taurus) + …; activation, % at 11.4 µM; PKA-R1A dissociation; scaled: DMSO 0%, 113 µM cGMP 100%;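 active means percent activation above the mean of all tested compounds plus 3 SD, cut at about 19% in these data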;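 further: higher means more PKAc released from R1A so a rise in polarization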
DDE Tn6 FP inh = inhibitors of Tn6 peptide binding to fibrin DD(E), primary screen, biochemical, fluorescence polarization, human fibrin, Tn6 probe. Fibrin DD(E) TRITC-Tn6 fluorescence polarization displacement. AID 720509, 2013. inhibition, % at 8.3 µM. 370,000 compounds, 0.21% hits. Fibrinogen beta chain (Homo sapiens), P02675;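 active means inhibition above a per-campaign cutoff: mean of compounds within control limits plus 3 SD, cut at about 15% in these data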;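 further: 0% = median of all compound wells on the plate and 100% = blocking peptide control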
PKA-R2B activ = activators of PKA-R2B holoenzyme, primary screen, biochemical, fluorescence polarization, Cy5-IP20, human; cAMP-dependent protein kinase catalytic subunit beta (Homo sapiens) + cAMP-dependent …; PKA-R2B holoenzyme dissociation; R2B truncated from residue 108, S112A mutant; 0% DMSO only, 100% 113 µM cGMP; activation, % at 11.4 µM; 340,000 compounds, 0.079% hits;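 active means activation above a cutoff set at the mean over all compounds plus 3 SD, cut at about 18% in these data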;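 further: higher means more holoenzyme dissociation and a rise in polarization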
Neddyl block = inhibitors of cullin neddylation, primary screen, biochemical, TR-FRET, uHTS, NAE and Ubc12; 360,000 compounds, 0.58% hits; NEDD8-conjugating enzyme Ubc12 (Homo sapiens) + NEDD8-activating enzyme E1 regulatory …; AID 651699, 2012; inhibition, % at 25 µM; in the data active means inhibition above about 36%
Target sequence (P61081 whole entry, looked up): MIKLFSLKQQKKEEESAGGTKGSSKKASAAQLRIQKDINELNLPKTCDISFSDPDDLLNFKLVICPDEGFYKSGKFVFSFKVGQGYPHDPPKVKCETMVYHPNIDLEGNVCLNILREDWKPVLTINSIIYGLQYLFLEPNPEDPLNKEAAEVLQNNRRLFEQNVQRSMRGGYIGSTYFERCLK
Target sequence (Q13564 whole entry, looked up): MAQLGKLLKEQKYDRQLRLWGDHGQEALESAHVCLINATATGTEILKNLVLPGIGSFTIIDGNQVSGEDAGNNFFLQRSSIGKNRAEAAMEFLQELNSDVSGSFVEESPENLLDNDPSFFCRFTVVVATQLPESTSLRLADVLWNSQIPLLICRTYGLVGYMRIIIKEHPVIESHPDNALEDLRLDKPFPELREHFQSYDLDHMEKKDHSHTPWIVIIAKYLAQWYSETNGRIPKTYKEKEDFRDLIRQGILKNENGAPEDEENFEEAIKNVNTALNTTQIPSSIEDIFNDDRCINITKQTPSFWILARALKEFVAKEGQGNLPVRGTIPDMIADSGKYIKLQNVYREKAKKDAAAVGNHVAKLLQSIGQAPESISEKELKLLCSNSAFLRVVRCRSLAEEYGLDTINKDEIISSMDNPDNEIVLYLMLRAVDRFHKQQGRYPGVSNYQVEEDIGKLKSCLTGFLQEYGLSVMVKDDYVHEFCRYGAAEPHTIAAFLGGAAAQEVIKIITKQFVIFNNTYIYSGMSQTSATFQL
R2B FP artifact = fluorescence polarization artefacts, biochemical, artefact control for PKA-R2B activator project; 270 compounds, 6% hits; activation, % at 11.4 µM; FP artifact counterscreen; shares compounds with PKA-R2B activ; in the data active means activation above about 20%;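 further: Cy5 labelled IP20 peptide probe with compound but no PKA protein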
PKA-R2B act conf = activators of PKA-R2B holoenzyme, confirmation, biochemical, fluorescence polarization, human; PKA-R2B complex, activation; AID 504797, 2011; activation, % at 11.4 µM; 270 compounds, 9% hits; shares compounds with PKA-R2B activ; in the data active means activation above about 19%
* hit, by the source's call; i = inactive; nt = no result shown. Hits are enriched below; roughly 1% of the tested compounds scored in any of these assays.

SMILES	Tn7 DDE FP	PKA-R1A activ	DDE Tn6 FP inh	PKA-R2B activ	Neddyl block	R2B FP artifact	PKA-R2B act conf
CCCn1cc(C(=O)Nc2ccc(Oc3cccnc3)cc2)c2ccccc21	-4	nt	0	nt	nt	nt	nt
c1ccc2nc3ccccc3nc2c1	-9	8	-5	-3	-23	nt	nt
COC(CNC(=O)[C@H](Cc1ccccc1)NC1(C(=O)NC2CCCCC2)CCCC1)OC	-9	nt	3	nt	nt	nt	nt
O=C(Nc1ccc(Cl)cn1)c1cccc(S(=O)(=O)N2CCCCCC2)c1	0	4	-4	20*	3	2	-2
COC(=O)C1CN(Cc2ccccc2)CCS(=O)(=O)N1Cc1cn(Cc2ccc(F)cc2)nn1 (stereo unspecified)	9	nt	3	nt	nt	nt	nt
COC(=O)C1=C(C)N(Cc2cccc(C(F)(F)F)c2)C(=NCC2CC2)NC1c1cccc(Cl)c1 (stereo unspecified)	2	nt	0	nt	nt	nt	nt
O=C(Nc1nnc(C2CC2)o1)c1ccc(S(=O)(=O)N2CCCCC2)cc1	-7	9	3	1	-6	nt	nt
O=C(NC1CCCCC1)c1c(O)nc2sccn2c1=O	0	4	5	20*	15	8	0
Cc1nn(CC(=O)OCC(=O)Nc2ccccc2[N+](=O)[O-])c(C)c1[N+](=O)[O-]	-1	4	1	19*	-21	-1	3
Cc1cc(C)c(OCCn2ccnc2)c(C)c1	-1	-8	-1	18*	2	8	7
NS(=O)(=O)c1ccc(CCNC(=O)c2ccc(Cl)c(S(=O)(=O)N3CCCCC3)c2)cc1	0	0	2	18*	2	4	6
Cc1cc(-c2n[nH]c(=S)n2N=Cc2c3ccccc3cc3ccccc23)n[nH]1	5	nt	5	nt	nt	nt	nt
COc1cccc(OC)c1CNC(=O)CCSCc1ccccc1F	-1	-9	5	-6	-3	nt	nt
COc1ccc(CCn2c(=N)c(S(=O)(=O)c3ccc(C)cc3)cc3c(=O)n4ccccc4nc32)cc1	1	-2	-2	5	36	nt	nt
CC(C)COC(=O)Cc1c(O)c2ccccc2[nH]c1=O	-4	15	0	21*	25	4	2
COc1ccc(CC(=O)OCC(=O)NC2CCCCC2)cc1OC	-8	-5	-3	18*	-1	1	-2
Cc1cc(N2CCCC2=O)ccc1S(=O)(=O)N1CCOCC1	-9	12	3	23*	-1	1	5
Cc1ccc(Cn2c(CN3CC(C)OC(C)C3)nc3c2c(=O)n(C)c(=O)n3C)cc1 (stereo unspecified)	1	-6	5	19*	-2	3	1
COC(=O)c1[nH]c2cc(C)ccc2c1NC(=O)CN1CCOCC1	10	-8	0	2	15	nt	nt
CCOc1ccc(NC(=O)CSc2nnnn2-c2ccc(C(N)=O)cc2)cc1	4	-13	-1	21*	-7	2	-1
Cc1cc(C)cc(NC(=O)/C=C/c2ccc([N+](=O)[O-])s2)c1	-6	-7	11	1	16	nt	nt
COC(=O)c1ccc2nc(-c3ccc(C)cc3)c(Cc3ccccc3)n2c1	-4	nt	3	nt	nt	nt	nt
C=CCNC(=O)C1CCN(c2cncnc2)CC1	10	nt	2	nt	nt	nt	nt
CCOC(=O)c1ccc(N(C(=O)CNC(=O)c2ccco2)C(C(=O)NCC2CCCO2)c2ccc(OC)c(OC)c2)cc1 (stereo unspecified)	1	7	-5	19*	-4	2	-2
Cc1ccccc1OC1=NS(=O)(=O)c2ccccc21	1	-8	0	0	6	nt	nt
